The source made the active and inactive calls. The rule behind the calls is not given here.
Columns and labels:
L6 [1] = assay: Effect on [3H]2-deoxy-D-glucose uptake in rat L6 cells at 20 mM upto 48 hrs relative to control; type: functional
[2] = Cytotoxicity against rat L6 cells by MTT assay; type: cell-based
Summary of the method: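 MTT assay on L6 myotubes after the treatment incubations: MTT at 2 mg/mL in αMEM for 30 min at 37 °C, formazan dissolved in DMSO, absorbance read at 570 nm.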

L6 [3] = assay: Effect on [3H]2-deoxy-D-glucose uptake in rat L6 cells at 100 uM relative to control; type: functional
Summary of the method: (§1)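 L6 myotubes were held in αMEM with 2% FCS and 23.0 mM D-glucose for 24 h. They were then treated with increasing concentrations in medium with 10% FCS and 23.0 mM D-glucose for 7 or 18 h; vehicle controls ran 18 h. After washing, uptake was measured with 0.1 mM dGlc plus 1.3 µCi/mL [3H]dGlc in PBS pH 7.4 for 5 min at room temperature. Ice-cold PBS stop, SDS lysis, scintillation counting; basal rate set to 100%.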

L6 [4] = assay: (§2) Effect on [3H]2-deoxy-D-glucose uptake in rat L6 cells at 150 uM relative to control; type: functional; summary of the method: as §1
L6 [5] = assay: (§3) Effect on [3H]2-deoxy-D-glucose uptake in rat L6 cells at 50 uM relative to control; type: functional; summary of the method: as §1
L6 [6] = assay: Increase in [3H]2-deoxy-D-glucose uptake in rat L6 cells preincubated with 23 mM D-glucose for 24 hrs at 5 mM after 7 hrs relative to control; type: functional
Summary of the method: (§4)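 L6 myotubes were preconditioned 24 h at 23.0 mM D-glucose, then given fresh αMEM with 23.0 mM D-glucose plus agent for 7 h. Insulin (200 nM) was added for the last 30 min. A 5-min [3H]dGlc uptake (0.1 mM dGlc, 1.3 µCi/mL) was run in PBS at room temperature, with the 23.0 mM glucose basal rate set to 100%.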

L6 [7] = assay: Increase in GLUT1myc abundance in rat L6 cell membrane at 50 uM after 7 hrs; type: functional, cell-based
Summary of the method: (§5)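 Myc-tagged GLUT1 or GLUT4 L6 myotubes were preconditioned at 5.5 or 23.0 mM glucose for 24 h, then treated in 10% FCS medium for 7 h (18 h for the 5 µM agent). Insulin was 200 nM for 30 min. Intact cells were labeled with rabbit anti-myc (1:200), fixed in 3% formaldehyde, and given HRP anti-rabbit IgG (1:2000). OPD colour was read at 492 nm.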

[8] = Effect on [3H]2-deoxy-D-glucose uptake in human skeletal muscle cells at 20 mM relative to control; type: functional
L6 [9] = assay: Half-maximal stimulation of [3H]2-deoxy-D-glucose uptake in rat L6 cells preincubated 24 hrs with D-glucose assessed after 6 hrs; type: functional
Summary of the method: (§6)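 L6 myotubes were preconditioned 24 h at 23.0 mM D-glucose, then incubated up to 10 h in the same medium plus pentose (20.0 mM for time course; dose-response for half-maximal and maximal). Cells were washed with PBS, then given a 5-min room-temperature uptake of 0.1 mM dGlc with 1.3 µCi/mL [3H]dGlc. Counts were normalised to protein against untreated controls.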

L6 [10] = assay: Inhibition of [3H]2-deoxy-D-glucose uptake in rat L6 cells at 20 mM in presence of 100 nM wortmannin; type: functional, cell-based
Summary of the method: (§7)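 L6 myotubes at 23 mM D-glucose received 100 nM wortmannin 30 min before the agents. Treatment ran in 10% FCS medium for 7 h (18 h for the 5 µM agent). A 5-min [3H]dGlc uptake (0.1 mM dGlc, 1.3 µCi/mL) in PBS at room temperature followed, with the vehicle basal rate set to 100%.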

L6 [11] = assay: Increase in GLUT1myc abundance in rat L6 cell membrane at 20 mM after 7 hrs; type: functional, cell-based; summary of the method: as §5
L6 [12] = assay: Increase in GLUT1myc abundance in rat L6 cell membrane at 5 µM after 18 hrs; type: functional, cell-based; summary of the method: as §5
L6 [13] = assay: Increase in GLUT1myc abundance in rat L6 cell membrane at 150 uM after 7 hrs; type: functional, cell-based; summary of the method: as §5
L6 [14] = assay: Increase in GLUT4myc abundance in rat L6 cell membrane at 20 mM after 7 hrs; type: functional, cell-based; summary of the method: as §5
L6 [15] = assay: Decrease in GLUT4myc abundance in rat L6 cell membrane pretreated with 23.0 mM D-glucose for 24 hrs at 20 mM after 7 hrs; type: functional; parameters: scale not given: the % may be the effect or the level left
L6 [16] = assay: Effect on [3H]2-deoxy-D-glucose uptake in rat L6 cells at 20 mM after 7 hrs relative to control in presence of insulin; type: functional, cell-based; summary of the method: as §4
L6 [17] = assay: Induction of [3H]3-O-methyl-D-glucose uptake in rat L6 cells at 20 mM after 6 hrs relative to control; type: functional
Summary of the method: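 L6 myotubes were preconditioned 24 h at 23.0 mM glucose, then given D-xylose at 20.0 mM for 6 h. Cells were PBS-washed and incubated 90 s at room temperature with 10 µM 3-O-methylglucose, 5.0 µCi/mL [3H]MeGlc and 0.5 µCi/mL [14C]sucrose. The stop wash was ice-cold PBS with 20 mM glucose, 10 µM cytochalasin B and 2 mM HgCl2. Extracellular 3H was subtracted using sucrose counts.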

L6 [18] = assay: Activation of 5-AMP-induced AMPKalpha in rat L6 cells assessed as Tyr172 phosphorylation at 20 mM relative to control; type: cell-based
Summary of the method: (§8)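 L6 myotubes preconditioned 24 h in αMEM with 2% FCS and 23.0 mM D-glucose, then given fresh medium with 10% (v/v) FCS, 23.0 mM D-glucose and test agent; controls received vehicle. Whole-cell lysates (Tris pH 7.5 with phosphatase and protease inhibitors) were blotted for AMPKα and […]-AMPKα, detected by ECL, and bands quantified by densitometry.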

L6 [19] = assay: Increase in [3H]2-deoxy-D-glucose uptake in rat L6 cells at 20 mM preincubated 24 hrs with D-glucose assessed after 6 hrs relative to control; type: functional; summary of the method: as §6
L6 [20] = assay: Induction of [3H]2-deoxy-D-glucose uptake in rat L6 cells at 20 mM after 6 hrs relative to control; type: functional; summary of the method: as §6
Homo sapiens [21] = organism: Homo sapiens; assay: Activation of 5-AMP-induced AMPKalpha in human skeletal muscle cells assessed as Tyr172 phosphorylation at 20 mM relative to control
Summary of the method: (§9)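 Primary human skeletal myoblasts from the rectus abdominis of a donor were differentiated into myotubes and treated in medium with 10% (v/v) FCS, 23.0 mM D-glucose and agent, with vehicle controls. Whole-cell lysates were Western blotted for total AMPKα and […]-AMPKα, with ECL detection and densitometry.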

L6 [22] = assay: Activation of 5-AMP-induced AMPKalpha in rat L6 cells assessed as reduction in Tyr172 phosphorylation at 20 mM relative to control in presence of compound C; type: cell-based; parameters: scale not given: the % may be the effect or the level left
L6 [23] = assay: Maximal stimulation of [3H]2-deoxy-D-glucose uptake in rat L6 cells preincubated 24 hrs with D-glucose assessed after 6 hrs; type: functional; summary of the method: as §6
L6 [24] = assay: Activation of AMPKalpha in rat L6 cells assessed as ATP concentration per mg of protein at 20 mM in presence of 23 mM D-glucose; type: cell-based
Summary of the method: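 L6 myotubes were preconditioned at 5.0 or 23.0 mM D-glucose for 24 h, then treated. Cells were washed in cold 0.15 M Tris-HCl pH 7.75 and extracted with ice-cold 0.5% TCA. The cleared supernatant was assayed with luciferase/D-luciferin luminescence at room temperature against an ATP standard curve, expressed per mg protein. DNP 5 mM for 10 min served as the positive control.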

L6 [25] = assay: Effect on [3H]2-deoxy-D-glucose uptake in rat L6 cells at 200 uM relative to control; type: functional; summary of the method: as §1
L6 [26] = assay: Increase in GLUT4myc abundance in rat L6 cell membrane at 50 uM after 7 hrs; type: functional, cell-based; summary of the method: as §5
L6 [27] = assay: Activation of 5-AMP-induced AMPKalpha in rat L6 cells assessed as […] phosphorylation at 50 uM relative to control in presence of compound C; type: cell-based
L6 [28] = assay: Activation of 5-AMP-induced AMPKalpha in rat L6 cells assessed as […] phosphorylation at 50 uM relative to control; type: cell-based; summary of the method: as §8
L6 [29] = assay: as §3; type: functional, cell-based; details: TDE = time-dependent effect; summary of the method: as §1
L6 [30] = assay: Effect on [3H]2-deoxy-D-glucose uptake in rat L6 cells at 5 uM relative to control; type: functional, cell-based; details: TDE = time-dependent effect; summary of the method: as §1
L6 [31] = assay: Inhibition of [3H]2-deoxy-D-glucose uptake in rat L6 cells at 50 uM in presence of 100 nM wortmannin; type: functional, cell-based; summary of the method: as §7
L6 [32] = assay: as §2; type: functional, cell-based; details: TDE = time-dependent effect; summary of the method: as §1
[33] = Effect on [3H]2-deoxy-D-glucose uptake in human skeletal muscle cells at 50 uM relative to control; type: functional
Homo sapiens [34] = organism: Homo sapiens; assay: Activation of 5-AMP-induced AMPKalpha in human skeletal muscle cells assessed as […] phosphorylation at 50 uM relative to control; summary of the method: as §9

## CO[C@@H]1COC(O)[C@H](O)[C@H]1O (stereo partly drawn)
L6 [1]
  fold change (FC): 0.99
[2]
  MCC: 50000 µM

## O[C@H]1OC[C@@H](OCc2ccccc2)[C@H](OCc2ccccc2)[C@H]1OCc1ccccc1
L6 [3]
  fold change (FC): 0.94
[2]
  MCC: 200 µM

## COC[C@H]1OC(O)[C@H](O)[C@H]1O (stereo partly drawn)
L6 [1]
  fold change (FC): 1.03
[2]
  MCC: 50000 µM

## COC(OC)[C@@H]1OC(c2ccccc2)O[C@@H]2COC(c3ccccc3)O[C@@H]21 (stereo partly drawn)
[2]
  MCC: 300 µM
L6 [4]
  fold change (FC): 1.06

## CC1(C)OC[C@H]2O[C@@H]3OC(C)(C)O[C@@H]3[C@H]2O1
L6 [5]
  fold change (FC): 1.08
[2]
  MCC: 100 µM

## O[C@@H]1[C@@H](O)[C@@H](OCc2ccccc2)OC[C@H]1O
L6 [3]
  fold change (FC): 0.9
[2]
  MCC: 500 µM

## CC1(C)O[C@H]2O[C@H](CO)[C@H](O)[C@H]2O1
L6 [5]
  fold change (FC): 0.94
[2]
  MCC: 150 µM

## CO[C@H]1[C@H](O)COC(O)[C@@H]1O (stereo partly drawn)
L6 [6]
  fold change (FC): 2.1

## CCCS[C@@H]1OC[C@@H](O)[C@H](O)[C@H]1O
L6 [3]
  fold change (FC): 0.92
[2]
  MCC: 200 µM

## O=C[C@H](O)[C@@H](O)[C@H](O)CO [XYLOSE]
L6 [7]
  Activity: inactive
[8]
  fold change (FC): 1.43
L6 [9]
  Activity: 5.8 mM
L6 [10]
  Activity: Active
L6 [11]; 20 mM
  Activity: inactive
L6 [12]
  Activity: inactive
L6 [13]
  Activity: inactive
L6 [14]
  Activity: Active
L6 [15]
  Activity: 50%
L6 [16]
  Activity: Active
L6 [17]
  fold change (FC): 1.69
L6 [18]
  fold change (FC): 3.23
L6 [19]
  fold change (FC): 1.77
L6 [20]
  fold change (FC): 1.51
Homo sapiens [21]
  Activity: Active
L6 [22]
  Activity: 68.9%
L6 [23]
  Activity: 13.7 mM
L6 [24]
  Activity: 1.6 mmol

## CCOC1OC[C@@H](O)[C@H](O)[C@H]1O (stereo partly drawn)
L6 [1]
  fold change (FC): 1.01
[2]
  MCC: 50000 µM

## CC(=O)O[C@@H]1OC[C@@H](OC(C)=O)[C@H](OC(C)=O)[C@H]1OC(C)=O
L6 [25]
  fold change (FC): 0.99
L6 [1]
  fold change (FC): 1.05
[2]
  MCC: 500 µM

## CCSC(SCC)[C@@H]1O[C@H](c2ccccc2)O[C@H](CO)[C@@H]1OC
L6 [7]
  Activity: inactive
L6 [26]
  Activity: Active
L6 [27]
  Activity: 69.2%
L6 [28]
  fold change (FC): 3.98
L6 [29]
  Activity: tde
L6 [11]; 50 uM, in the assay text read “at 50 uM” for “at 20 mM”
  Activity: inactive
L6 [12]
  Activity: inactive
L6 [30]
  Activity: tde
L6 [13]
  Activity: inactive
L6 [31]
  Activity: Active
L6 [32]
  Activity: tde
[33]
  fold change (FC): 1.4
Homo sapiens [34]
  Activity: Active

Reference: ChEMBL document CHEMBL1151715, “Novel D-xylose derivatives stimulate muscle glucose uptake by activating AMP-activated protein kinase alpha” (J Med Chem, 2008)
